pIC50: −log10 of the molar value. The source made the active and inactive calls. No cut-off for these calls is given here.
Legend:
[1] = Inhibition of bovine brain tubulin polymerization by turbidimetric analysis; parameters: species or system Bos taurus
How it was run: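 Purified bovine brain tubulin (10 µM) preincubated with varying compound concentrations in glutamate buffer at 30 °C, then cooled to 0 °C. GTP added, mixtures warmed to 30 °C in cuvettes, and assembly followed by turbidity.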

MCF7 [2] = assay: Antiproliferative activity against human MCF7 cells after 48 hrs by MTT assay; assay type: functional, cell-based; conditions: MCF7, 48 h
How it was run: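 After 24 h at 37 °C, 5% CO₂, compounds were added at preset concentrations for 48 h. MTT (2.5 mg/mL in PBS) was then added for 4 h, followed by 10% SDS–5% isobutyl alcohol–0.01 M HCl overnight at 37 °C. OD read at 570 nm. Triplicate wells per concentration; each assay run at least three times.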

MCF7 [3] = assay: Cell cycle arrest in human MCF7 cells assessed as accumulation at S phase at 50 nM after 24 hrs by flow cytometry relative to control; assay type: functional
How it was run: (§1)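 Cells treated at 50 nM or 500 nM for 24 h, collected and fixed overnight in 70% ethanol at −20 °C. After two PBS washes, RNase A (0.5 mg/mL) and propidium iodide (2.5 µg/mL) were added for 30 min. DNA content was measured by flow cytometry and the percentage of cells in each cycle phase was determined.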

MCF7 [4] = assay: Cell cycle arrest in human MCF7 cells assessed as accumulation at sub-G1 phase at 50 nM after 24 hrs by flow cytometry relative to control; assay type: functional; how it was run: as §1
MCF7 [5] = assay: Induction of apoptosis in human MCF7 cells assessed as morphological changes at 1 uM after 24 hrs using DAPI staining by fluorescence microscopic analysis; assay type: functional, cell-based
How it was run: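 Cells cultured on 6-well plates and treated at 0 or 1.0 µM for 24 h. Fixed in ice-cold 4% paraformaldehyde for 20 min, then permeabilized in 0.1% sodium citrate/0.1% Triton X-100 for 2 min at 4 °C. Stained with DAPI (300 nM) and examined by fluorescence microscopy for nuclear morphology.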

MCF7 [6] = assay: Cell cycle arrest in human MCF7 cells assessed as accumulation at G2/M phase at 500 nM after 24 hrs by flow cytometry relative to control; assay type: functional; how it was run: as §1
MCF7 [7] = assay: Cell cycle arrest in human MCF7 cells assessed as accumulation at G1 phase at 50 nM after 24 hrs by flow cytometry relative to control; assay type: functional; how it was run: as §1
MCF7 [8] = assay: Cell cycle arrest in human MCF7 cells assessed as accumulation at G2/M phase at 50 nM after 24 hrs by flow cytometry relative to control; assay type: functional; how it was run: as §1
MCF7 [9] = assay: Cell cycle arrest in human MCF7 cells assessed as accumulation at G1 phase at 500 nM after 24 hrs by flow cytometry relative to control; assay type: functional; how it was run: as §1
MCF7 [10] = assay: Cell cycle arrest in human MCF7 cells assessed as accumulation at S phase at 500 nM after 24 hrs by flow cytometry relative to control; assay type: functional; how it was run: as §1
MCF7 [11] = assay: Cell cycle arrest in human MCF7 cells assessed as accumulation at sub-G1 phase at 500 nM after 24 hrs by flow cytometry relative to control; assay type: functional; how it was run: as §1
MCF7 [12] = assay: Cell cycle arrest in human MCF7 cells assessed as accumulation at G2/M phase after 24 hrs by flow cytometry; assay type: functional, cell-based; how it was run: as §1
MCF7 [13] = assay: Cell cycle arrest in human MCF7 cells assessed as accumulation at sub-G1 phase after 24 hrs by flow cytometry relative to control; assay type: functional; how it was run: as §1
MCF7 [14] = assay: Cell cycle arrest in human MCF7 cells assessed as accumulation at S phase after 24 hrs by flow cytometry relative to control; assay type: functional; how it was run: as §1
MCF7 [15] = assay: Cell cycle arrest in human MCF7 cells assessed as accumulation at G2/M phase after 24 hrs by flow cytometry relative to control; assay type: functional; how it was run: as §1
MCF7 [16] = assay: Cell cycle arrest in human MCF7 cells assessed as accumulation at G1 phase after 24 hrs by flow cytometry relative to control; assay type: functional; how it was run: as §1

Row | SMILES | pIC50 [1] | pIC50 (MCF7 [2]) | also measured
1 | N=C(N)N/N=C(/C=C/c1ccc(F)cc1)c1ccccc1 | 4.55 | 5.60 | –
2 | COc1cccc(/C=C/C(=N/NC(=N)N)c2ccccc2)c1 | 3.89 | 4.89 | –
3 | N=C(N)N/N=C(/C=C/c1ccccc1Cl)c1ccccc1 | 4.26 | 5.38 | –
4 | Cc1ccc(C(/C=C/c2ccccc2)=N\NC(=N)N)cc1 | 3.82 | 4.85 | –
5 | N=C(N)N/N=C(/C=C/c1ccc(-c2ccccc2)cc1)c1ccccc1 | 4.92 | 6.10 | –
6 | N=C(N)N/N=C(/C=C/c1cccc([N+](=O)[O-])c1)c1ccccc1 | 4.07 | 5.19 | –
7 | COc1ccc(/C=C\c2cc(OC)c(OC)c(OC)c2)cc1O [COMBRETASTATIN A4] | 5.66 | – | –
8 | N=C(N)N/N=C(/C=C/c1ccccc1)c1ccc(Cl)c(Cl)c1 | 4.62 | 5.72 | –
9 | N=C(N)N/N=C(/C=C/c1cccc2ccccc12)c1ccccc1 | 4.74 | 5.80 | –
10 | COc1ccccc1/C=C/C(=N/NC(=N)N)c1ccccc1 | 4.08 | 5.14 | –
11 | COc1ccc(C(/C=C/c2ccccc2)=N\NC(=N)N)cc1 | 3.89 | 4.89 | –
12 | Cc1ccc(/C=C/C(=N/NC(=N)N)c2ccccc2)cc1 | 3.77 | 4.80 | –
13 | N=C(N)N/N=C(/C=C/c1cccc(F)c1)c1ccccc1 | 3.82 | 4.80 | –
14 | N=C(N)N/N=C(/C=C/c1ccc(OCc2ccccc2)cc1)c1ccccc1 | 4.80 | 5.92 | –
15 | N=C(N)N/N=C(/C=C/c1ccc(Cl)cc1)c1ccccc1 | 4.85 | 6.15 | –
16 | N=C(N)N/N=C(/C=C/c1ccccc1)c1ccc(Cl)cc1 | 4.82 | 6.46 | –
17 | N=C(N)N/N=C(/C=C/c1ccccc1F)c1ccccc1 | 4.38 | 5.41 | –
18 | N=C(N)N/N=C(/C=C/c1ccc(Br)cc1)c1ccccc1 | 5.00 | 6.60 | –
19 | N=C(N)N/N=C(/C=C/c1ccccc1)c1ccc(Br)cc1 | 5.08 | 7.05 | Activity (MCF7 [3]): 14.54%; Activity (MCF7 [4]): 2.63%; Activity (MCF7 [5]): Active; Activity (MCF7 [6]): 54.12%; Activity (MCF7 [7]): 48.76%; Activity (MCF7 [8]): 23.38%; Activity (MCF7 [9]): 1.5%; Activity (MCF7 [10]): 3.14%; Activity (MCF7 [11]): 4.52%; Activity (MCF7 [12]): Dose-dependent effect
20 | COc1ccc(/C=C/C(=N/NC(=N)N)c2ccccc2)cc1 | 3.85 | 4.85 | –
21 | N=C(N)N/N=C(/C=C/c1ccccc1Br)c1ccccc1 | 4.28 | 5.38 | –
22 | COc1cc2c(c(OC)c1OC)-c1ccc(OC)c(=O)cc1[C@@H](NC(C)=O)CC2 [COLCHICINE] | – | – | Activity (MCF7 [13]): 14.58%; Activity (MCF7 [14]): 8.16%; Activity (MCF7 [15]): 43.11%; Activity (MCF7 [16]): 8.58%
23 | N=C(N)N/N=C(/C=C/c1ccccc1)c1ccccc1 | 3.85 | 4.77 | –
